Compound activity deposited in PubChem BioAssay by Broad Institute.
ERAP1 inh = human ERAP1 aminopeptidase inhibitors, primary screen, biochemical, single point, plate reader; Endoplasmic reticulum aminopeptidase 1 (Homo sapiens), Q9NZ08; recombinant ERAP1, Leu-AMC fluorescence, 60 min; inhibition, % at 10.7 µM; 340,000 compounds, 0.15% hits;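 active = mean replicate inhibition of at least 30%, or all replicates individually reaching that 30% level; inactive = mean below 30% and not every replicate reaching it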
Ecoli rRNA inh = reduced GFP signal of wild-type E. coli, primary screen, bacterial rRNA inhibitor project, GFP/RFP fluorescence, OD600, single point; E. coli WT GFP vs humanized-ribosome RFP mutants, 24 h; stronger effect = lower value; DMSO median 0, no signal -100; GFP signal change (wild-type ribosome), % (no concentration beside the values); 350,000 compounds, 1.6% hits; AID 720706, 2013;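 active = significant combined selectivity score with lowered wild-type GFP, culture density cut under 30%, mutant RFP and density less affected; inactive = any of these conditions unmet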
Cneo AK release = Cryptococcus neoformans cell lysis inducers, primary screen, AK release luminescence, single concentration; C. neoformans lysis, adenylate kinase release luminescence, 4 h; normalised: neutral wells 0, clomiphene wells 100; AID 651654, 2012; lysis activity, % at 15 µM; 360,000 compounds, 0.2% hits;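 active = mean lysis activity across replicates of at least 80%, whatever share of replicates individually reach that level; inactive = mean lysis activity below 80%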
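Test system: log-phase Cryptococcus neoformans yeast cells. Input: 5 × 10^6 yeast cells/mL. Medium: fresh YPD growth medium. Doses: single dose. Incubation: static 4 h at 37 °C with compound, 1 h detection. Measured by: luminescent adenylate kinase detection reagent. Read-out: signal increase indicating cell lysis. Benchmarks: Clomiphene.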
PGC1a acetyl inh = inhibitors of PGC1a acetylation signal, primary screen, cell-based, U2OS, AlphaScreen, inhibitor mode; AlphaScreen anti-acetyl-lysine; with virally co-expressed GCN5 acetyltransferase; inhibition, % at 15.6 µM; 350,000 compounds, 0.17% hits;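 active = every replicate shows inhibition of at least 40%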
FGF22 binding = binders of human FGF22 protein, primary screen, FGF22 synaptogenesis inhibitor project, biophysical, thermal shift, single point; activity (Tm shift, normalised), % at 9.99 µM; recombinant FGF22 thermal shift, SYPRO orange fluorescence; percent of sucrose octasulfate shift, DMSO zero; 340,000 compounds, 1.5% hits; Fibroblast growth factor 22 (Homo sapiens), Q9HCT0; AID 651658, 2012;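 active = mean Tm shift, scaled 0 neutral to 100 positive control, at about 1.3% or above, every replicate too, limit read from the data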
Target sequence (Q9HCT0 whole entry, looked up): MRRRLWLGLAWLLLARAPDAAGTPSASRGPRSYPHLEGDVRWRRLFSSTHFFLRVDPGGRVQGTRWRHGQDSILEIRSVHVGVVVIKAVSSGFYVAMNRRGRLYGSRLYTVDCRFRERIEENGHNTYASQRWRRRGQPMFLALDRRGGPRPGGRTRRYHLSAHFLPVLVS
Env fusion inh = inhibitors of HIV-1 Env-driven cell-cell fusion, primary screen, HeLa-JRFL effector, CEM21 target cells, luciferase; inhibition, % at 12.3 µM; 360,000 compounds, 1.1% hits; AID 651610, 2012;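 active = mean replicate inhibition score of at least 50 and every replicate individually at or above 50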
Large screens that a line does not name were inactive; [ ] = another dose, or the depositor's remark. Shown are actives, neighbours in structure and some others; about 3.5% of the full set was active somewhere.

Cc1ccc(C(=O)NCCCNC(=O)c2ccc(C)nc2)cc1	none
COc1ccc(/C=C(\NC(=O)c2ccc([N+](=O)[O-])cc2)C(=O)NCCCN2CCOCC2)cc1	Ecoli rRNA inh -14
CC1(C)Cc2c(c(-c3ccco3)nc3sc4c(NCCO)ncnc4c23)CO1	FGF22 binding 43.4 (no result: Cneo AK release, PGC1a acetyl inh)
Cc1nn2c(NCCN3CCOCC3)c3c(nc2c1-c1ccccc1)CCCC3	Ecoli rRNA inh -34
CNC[C@@H]1OCCCC[C@H](C)Oc2ccc(NC(=O)CCC(F)(F)F)cc2C(=O)N([C@@H](C)CO)C[C@@H]1C	none
CCOc1ccc(-n2c(SCC(=O)N3CCc4ccccc43)nnc2-c2c[nH]c3ccccc23)cc1	none (no result: PGC1a acetyl inh)
CC(=O)c1ccc2c(c1)C1C=CCC1C(C(=O)O)N2 (stereo not given)	FGF22 binding 43.7 (no result: Cneo AK release)
O=C(O)CSc1nnc(-c2ccc(Cl)cc2Cl)n1-c1ccccc1	none
COc1ccc(C2=NOC(C(=O)Nc3cc(Br)ccc3O)C2)cc1OC (stereo not given)	none (no result: ERAP1 inh, Ecoli rRNA inh, FGF22 binding)
O=C1Nc2ccccc2C(O)(C(=O)NCc2ccc3c(c2)OCO3)N1c1ccccc1 (stereo not given)	none (no result: ERAP1 inh, Ecoli rRNA inh, FGF22 binding)
CC1(C(O)(C#CC[N+]2(C)CCCCC2)c2ccccc2)CCCC1 (stereo not given)	none (no result: Cneo AK release)
COC(=O)/C(C#N)=C/c1ccc(-c2ccc(S(N)(=O)=O)cc2)o1	Ecoli rRNA inh -27 (no result: ERAP1 inh)
O=S(=O)(Nc1ncnc2scc(-c3ccc(F)cc3)c12)c1cc(F)ccc1F	FGF22 binding 2.8 (no result: Cneo AK release)
CCc1ccccc1NC(=O)CNC(=O)c1cn(Cc2ccccc2)nc1-c1cccnc1	none
COc1ccc2nc(NC(=O)CCn3cccc3)sc2c1	none (no result: ERAP1 inh, Ecoli rRNA inh, FGF22 binding, Env fusion inh)
C[C@@H]1CN([C@@H](C)CO)C(=O)Cc2cc(NS(=O)(=O)c3ccccc3)ccc2O[C@H]1CN(C)Cc1ccc(Cl)c(Cl)c1	Env fusion inh 88[16.7 µM]
O=C(C/C=N\OCc1ccc([N+](=O)[O-])cc1)Nc1ccc(Cl)cc1	Ecoli rRNA inh -40 (no result: Cneo AK release, PGC1a acetyl inh)
COc1ccc(C)cc1NC(=O)CSc1nnnn1C1CCCC1	none (no result: PGC1a acetyl inh)
COc1cc(CNCc2ccccn2)ccc1OCc1ccc(Cl)cc1	none
CC(C)NC(=O)N(C)C[C@H]1Oc2c(NC(=O)c3ccncc3)cccc2C(=O)N([C@@H](C)CO)C[C@@H]1C	none (no result: Env fusion inh)
CCOC(=O)CN1C(=O)N[C@@H](c2cccs2)C(C(=O)OC)=C1C	none (no result: PGC1a acetyl inh)
COc1ccc(-c2nnc3sc(C(C)N4C(=O)c5ccccc5C4=O)nn23)cc1 (stereo not given)	Ecoli rRNA inh -45
C/C(=N\Nc1nc2ccccc2[nH]1)c1ccccn1	Env fusion inh 65 (no result: PGC1a acetyl inh)
Cc1nn(-c2ccccc2)c(C)c1/C=N/NC(=O)CSc1nc2ccccc2c(=O)n1-c1ccc(Br)cc1	none (no result: ERAP1 inh, Ecoli rRNA inh, FGF22 binding)
O=C(Nc1ccc2c(c1)OCO2)c1ccc(S(=O)(=O)N2CCCC2)cc1	FGF22 binding 45 (no result: Cneo AK release, PGC1a acetyl inh)
O=C(NN=Cc1ccc2c(c1)OCO2)C1CC1	FGF22 binding 43.3 (no result: Env fusion inh)
O=Nc1ccc(Br)cn1	none (no result: Cneo AK release, PGC1a acetyl inh)
CCOC(=O)/C(=N/Nc1ccccc1)c1csc(Nc2ccccc2)n1	none (no result: ERAP1 inh, Ecoli rRNA inh, FGF22 binding)
COC(=O)[C@]1(Cc2ccccc2)N[C@H](CN(C)C(=O)Nc2ccc(F)cc2)[C@@H]2C(=O)N(C)C(=O)[C@@H]21	none (no result: ERAP1 inh, PGC1a acetyl inh)
O=C1C(Cl)=C(Nc2ccccc2)C(=O)c2ccccc21	none (no result: PGC1a acetyl inh)
COc1ccc(S(=O)(=O)Nc2cccc(-n3cnnn3)c2)cc1	none
COc1ccc(-c2cnc(N)nc2-c2ccc(OC)cc2O)cc1	Ecoli rRNA inh -28, Env fusion inh inconclusive (no result: FGF22 binding)
CN1CCN(S(=O)(=O)c2cc([N+](=O)[O-])ccc2Cl)CC1	FGF22 binding 43 (no result: Cneo AK release, PGC1a acetyl inh)
Cc1cc(C)nc(SCCn2c(N3CC(C)OC(C)C3)nc3c2c(=O)n(C)c(=O)n3C)n1 (stereo not given)	FGF22 binding 44 (no result: Cneo AK release, PGC1a acetyl inh)
CC1CCCCN1S(=O)(=O)c1ccc(C(=O)Nc2nnc(C3=COCCO3)o2)cc1 (stereo not given)	none (no result: PGC1a acetyl inh)
O=C(C=C=Nc1ccccc1)C(=O)N=C=Cc1ccccc1	Ecoli rRNA inh -31 (no result: ERAP1 inh)
COCCCNC1=C(Cl)C(=O)c2ccccc2C1=O	Ecoli rRNA inh -40
COc1ccc(C(=O)CCS(=O)(=O)c2ccc(C)cc2)cc1	none (no result: PGC1a acetyl inh)
COc1ccc(NC(=O)c2ccc(NC(=O)CN3CCN(c4ccccc4O)CC3)cc2)cc1	FGF22 binding 43
O=C(Cc1ccc(Br)cc1)OCC(=O)c1ccc[nH]1	Ecoli rRNA inh -23 (no result: Env fusion inh)
CCOc1ccc(N)c(SSc2cc(OCC)ccc2N)c1	ERAP1 inh 38 (no result: PGC1a acetyl inh)
COc1cc(/C=N/NC(=S)NCc2ccco2)cc(OC)c1OC	none (no result: ERAP1 inh, Ecoli rRNA inh, Cneo AK release, PGC1a acetyl inh, FGF22 binding)
COc1ccc(CCC2(C)NC(=O)N(C(C)C(=O)N3c4ccccc4CC3C)C2=O)cc1 (stereo not given)	Ecoli rRNA inh -18 (no result: PGC1a acetyl inh, Env fusion inh)
c1ccc(CNCCCn2cnc3c(OCc4ccccc4)ncnc32)cc1	none (no result: ERAP1 inh)
CCCOC(=O)C[N+](C)(C)CCOC1CC2CCC1(C)C2(C)C (stereo not given)	Ecoli rRNA inh -47.3 (no result: ERAP1 inh, Cneo AK release, PGC1a acetyl inh)
O=C(C/C=N\OCc1ccc([N+](=O)[O-])cc1)Nc1ccccc1	none
COC(=O)C(NC(C)=O)(Nc1nc(C)cs1)C(F)(F)F (stereo not given)	none (no result: ERAP1 inh, Ecoli rRNA inh, FGF22 binding)
COc1ccc(C(=O)NNC(=S)NC(=O)/C=C/c2cccs2)cc1	FGF22 binding 43 (no result: Cneo AK release)
COc1ccc(C(=O)OCc2c(-c3ccccc3)ncc3ccccc23)cc1	none
C[C@H](CO)NC(=O)c1nc[nH]c1C(=O)N[C@@H](C)c1ccccc1	none
CCc1ccc(N(C(=O)Cn2nnc(-c3ccccc3)n2)C(C(=O)NC2CCCCC2)c2ccccn2)cc1 (stereo not given)	Env fusion inh 80 (no result: ERAP1 inh, Ecoli rRNA inh, FGF22 binding)
CN1/C(=C/C(=S)NC(=O)C2CCC2)C(C)(C)c2ccccc21	none
Cc1ccc(-c2nnn(CC(=O)N(CC3CCCO3)C(C(=O)NC3CCCCC3)c3ccc(F)cc3)n2)o1 (stereo not given)	Env fusion inh 116 (no result: ERAP1 inh, Ecoli rRNA inh, FGF22 binding)
